Calls of active or inactive are those of the source. The calls are words filed in the database; no cut-off is given here.
Assays:
CAL-51 [1] = experiment: Antitumor activity against human CAL51 cells xenografted in po dosed CB17 SCID mouse assessed as tumor growth inhibition administered every seven days for 16 days and measured twice per week up to 31 days by caliper method; type: functional, organism-based
In short: (§1)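 Female CB17 SCID mice, 6-8 weeks old, inoculated subcutaneously with 2×10^6 CAL-51 cells. Oral dosing once weekly (QW) at 30-120 mg/kg, or 30 mg/kg BID QW, for 16 days, against vehicle control. Tumour long and short axes measured twice weekly by digital caliper; volume = width² × length/2. Values are TGI; data are mean ± SEM.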

Homo sapiens = species: Homo sapiens; experiment: Selectivity ratio of IC50 for recombinant human full length His-tagged JNK1 expressed in baculovirus expression system to IC50 for inhibition of Kinase Tracer 236 binding to recombinant human full-length GST-tagged TTk expressed in baculovirus expression system
[2] = AUC in CB17 SCID mouse at 30 mg/kg, po; type: ADME, organism-based; settings: in vivo
In short: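 Oral PK in SCID mice at 30 mg/kg. Compound is formulated either in CMCT (0.5% CMC/0.25% tween-80) or in 5% TPGS, 10% captisol, 50 mM citrate buffer, depending on compound. Cmax and AUC are measured.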

[3] = target: T1, Testis-specific serine/threonine-protein kinase 1 (Homo sapiens) (UniProt Q9BXA7); experiment: Inhibition of recombinant human full length His-tagged TSSK1 expressed in baculovirus expression system at 3 uM by Z'-LYTE assay relative to control
T1 sequence (whole entry): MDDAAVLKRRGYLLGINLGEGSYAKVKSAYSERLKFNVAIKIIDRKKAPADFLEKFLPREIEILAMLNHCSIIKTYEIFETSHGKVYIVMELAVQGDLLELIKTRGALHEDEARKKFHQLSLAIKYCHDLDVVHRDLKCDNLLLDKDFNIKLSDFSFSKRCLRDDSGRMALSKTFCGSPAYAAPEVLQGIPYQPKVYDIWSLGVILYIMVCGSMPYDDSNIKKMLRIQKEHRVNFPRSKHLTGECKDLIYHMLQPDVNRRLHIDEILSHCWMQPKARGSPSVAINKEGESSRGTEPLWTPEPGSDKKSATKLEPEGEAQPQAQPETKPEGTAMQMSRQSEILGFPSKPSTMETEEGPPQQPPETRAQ
In short: (§2)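 Kinase selectivity panel: single-point assessment at 3 µM, n=1.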

Mus musculus = experiment: Inhibition of mitosis in human CAL51 cells xenografted in CB17 SCID mouse assessed reduction in pHH3 ser10 level at 30 mg/kg, po administered as single dose measured after 1 hr by MSD electrochemiluminescent immunoassay; type: functional, organism-based
In short: (§3)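 CB17 SCID mice bearing CAL-51 tumours of 300-500 mm3 given compound orally. At preset time points the mice were euthanised and the tumours dissected and snap-frozen in liquid nitrogen. pHH3 Ser10 or cleaved caspase measured by MSD electrochemiluminescent immunoassay kit. Data are mean ± SEM.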

[4] = target: T2, Dual specificity protein kinase TTK (Homo sapiens, UniProt P33981); experiment: Inhibition of Kinase Tracer 236 binding to recombinant human full-length GST-tagged TTk expressed in baculovirus expression system measured after 1 hr by LanthaScreen Eu--kinase binding assay
T2 sequence (P33981 whole entry): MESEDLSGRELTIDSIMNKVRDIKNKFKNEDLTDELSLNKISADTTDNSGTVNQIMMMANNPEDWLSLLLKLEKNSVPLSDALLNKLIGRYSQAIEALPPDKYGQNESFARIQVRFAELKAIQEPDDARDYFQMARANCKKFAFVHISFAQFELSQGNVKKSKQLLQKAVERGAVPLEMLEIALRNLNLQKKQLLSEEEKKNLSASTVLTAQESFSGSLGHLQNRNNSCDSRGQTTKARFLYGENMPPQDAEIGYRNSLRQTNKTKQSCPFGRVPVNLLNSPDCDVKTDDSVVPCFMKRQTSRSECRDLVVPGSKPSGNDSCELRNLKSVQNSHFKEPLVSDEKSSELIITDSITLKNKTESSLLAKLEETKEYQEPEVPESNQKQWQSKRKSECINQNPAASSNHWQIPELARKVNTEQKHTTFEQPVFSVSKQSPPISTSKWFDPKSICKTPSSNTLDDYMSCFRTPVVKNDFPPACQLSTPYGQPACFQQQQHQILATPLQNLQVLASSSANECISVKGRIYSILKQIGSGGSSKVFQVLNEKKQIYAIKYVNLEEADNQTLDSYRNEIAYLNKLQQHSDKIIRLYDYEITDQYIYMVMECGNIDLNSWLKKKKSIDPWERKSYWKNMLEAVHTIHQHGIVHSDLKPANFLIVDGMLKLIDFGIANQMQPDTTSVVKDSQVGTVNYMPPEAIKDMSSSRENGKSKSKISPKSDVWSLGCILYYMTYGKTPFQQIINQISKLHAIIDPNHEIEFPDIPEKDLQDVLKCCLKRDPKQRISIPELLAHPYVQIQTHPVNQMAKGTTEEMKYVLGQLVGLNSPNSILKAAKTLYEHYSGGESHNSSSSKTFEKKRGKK

[5] = target: Mitogen-activated protein kinase 10 (Homo sapiens, UniProt P53779); experiment: Inhibition of recombinant human full length N-terminal GST-tagged JNK3 expressed in baculovirus expression system at 3 uM by Z'-LYTE assay relative to control; in short: as §2
Mitogen-activated protein kinase 10, sequence (P53779 whole entry, the tested form may be a part): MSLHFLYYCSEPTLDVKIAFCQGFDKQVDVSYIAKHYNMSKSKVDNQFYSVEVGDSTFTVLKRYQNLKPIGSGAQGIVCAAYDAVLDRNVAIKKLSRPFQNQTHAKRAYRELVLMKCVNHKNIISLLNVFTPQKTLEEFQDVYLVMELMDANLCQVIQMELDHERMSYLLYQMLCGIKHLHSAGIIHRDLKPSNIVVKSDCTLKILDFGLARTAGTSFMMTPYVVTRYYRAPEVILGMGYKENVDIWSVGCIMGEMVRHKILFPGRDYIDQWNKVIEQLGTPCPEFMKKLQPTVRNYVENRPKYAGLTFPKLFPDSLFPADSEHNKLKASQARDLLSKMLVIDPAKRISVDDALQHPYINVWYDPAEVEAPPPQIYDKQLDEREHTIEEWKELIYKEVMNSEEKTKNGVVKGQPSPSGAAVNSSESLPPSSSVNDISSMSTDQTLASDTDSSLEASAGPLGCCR

[6] = target: Dual specificity protein kinase CLK2 (Homo sapiens, UniProt P49760); experiment: Inhibition of recombinant human GST-tagged CLK2 catalytic domain (137 to 498 residues) expressed in baculovirus expression system by Z'-LYTE assay
Dual specificity protein kinase CLK2, sequence (P49760 whole entry, the tested form may be a part): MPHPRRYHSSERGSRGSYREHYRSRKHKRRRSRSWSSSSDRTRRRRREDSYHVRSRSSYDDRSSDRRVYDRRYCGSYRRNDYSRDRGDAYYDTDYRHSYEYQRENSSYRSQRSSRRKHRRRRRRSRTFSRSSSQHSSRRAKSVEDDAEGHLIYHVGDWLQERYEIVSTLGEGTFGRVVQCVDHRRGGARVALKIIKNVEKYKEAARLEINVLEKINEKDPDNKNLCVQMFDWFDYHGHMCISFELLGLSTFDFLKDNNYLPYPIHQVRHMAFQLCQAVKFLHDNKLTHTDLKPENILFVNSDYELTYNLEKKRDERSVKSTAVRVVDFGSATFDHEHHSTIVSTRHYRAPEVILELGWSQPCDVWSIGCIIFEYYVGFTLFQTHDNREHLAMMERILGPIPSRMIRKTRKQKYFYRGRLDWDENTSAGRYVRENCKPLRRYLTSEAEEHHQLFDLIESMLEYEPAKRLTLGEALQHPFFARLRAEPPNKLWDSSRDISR

CAL-51 [7] = experiment: Induction of apoptosis in human CAL51 cells xenografted in CB17 SCID mouse assessed as activation of cleaved caspase-3 at 10 mg/kg, po measured after 1 to 48 hrs by MSD electrochemiluminescent immunoassay relative to control; type: functional; in short: as §3
[8] = target: Leucine-rich repeat serine/threonine-protein kinase 2 (Homo sapiens, UniProt Q5S007, G2019S); experiment: Inhibition of recombinant human GST-tagged LRRK2 G2019S mutant catalytic domain (970 to 2527 residues) expressed in baculovirus expression system using LRRKtide as substrate measured after 1 hr by Alexa-fluor-647 ADP tracer-based ADAPTA assay
Leucine-rich repeat serine/threonine-protein kinase 2 (Homo sapiens, UniProt Q5S007, G2019S), sequence (Q5S007 whole entry G2019S, the tested form may be a part): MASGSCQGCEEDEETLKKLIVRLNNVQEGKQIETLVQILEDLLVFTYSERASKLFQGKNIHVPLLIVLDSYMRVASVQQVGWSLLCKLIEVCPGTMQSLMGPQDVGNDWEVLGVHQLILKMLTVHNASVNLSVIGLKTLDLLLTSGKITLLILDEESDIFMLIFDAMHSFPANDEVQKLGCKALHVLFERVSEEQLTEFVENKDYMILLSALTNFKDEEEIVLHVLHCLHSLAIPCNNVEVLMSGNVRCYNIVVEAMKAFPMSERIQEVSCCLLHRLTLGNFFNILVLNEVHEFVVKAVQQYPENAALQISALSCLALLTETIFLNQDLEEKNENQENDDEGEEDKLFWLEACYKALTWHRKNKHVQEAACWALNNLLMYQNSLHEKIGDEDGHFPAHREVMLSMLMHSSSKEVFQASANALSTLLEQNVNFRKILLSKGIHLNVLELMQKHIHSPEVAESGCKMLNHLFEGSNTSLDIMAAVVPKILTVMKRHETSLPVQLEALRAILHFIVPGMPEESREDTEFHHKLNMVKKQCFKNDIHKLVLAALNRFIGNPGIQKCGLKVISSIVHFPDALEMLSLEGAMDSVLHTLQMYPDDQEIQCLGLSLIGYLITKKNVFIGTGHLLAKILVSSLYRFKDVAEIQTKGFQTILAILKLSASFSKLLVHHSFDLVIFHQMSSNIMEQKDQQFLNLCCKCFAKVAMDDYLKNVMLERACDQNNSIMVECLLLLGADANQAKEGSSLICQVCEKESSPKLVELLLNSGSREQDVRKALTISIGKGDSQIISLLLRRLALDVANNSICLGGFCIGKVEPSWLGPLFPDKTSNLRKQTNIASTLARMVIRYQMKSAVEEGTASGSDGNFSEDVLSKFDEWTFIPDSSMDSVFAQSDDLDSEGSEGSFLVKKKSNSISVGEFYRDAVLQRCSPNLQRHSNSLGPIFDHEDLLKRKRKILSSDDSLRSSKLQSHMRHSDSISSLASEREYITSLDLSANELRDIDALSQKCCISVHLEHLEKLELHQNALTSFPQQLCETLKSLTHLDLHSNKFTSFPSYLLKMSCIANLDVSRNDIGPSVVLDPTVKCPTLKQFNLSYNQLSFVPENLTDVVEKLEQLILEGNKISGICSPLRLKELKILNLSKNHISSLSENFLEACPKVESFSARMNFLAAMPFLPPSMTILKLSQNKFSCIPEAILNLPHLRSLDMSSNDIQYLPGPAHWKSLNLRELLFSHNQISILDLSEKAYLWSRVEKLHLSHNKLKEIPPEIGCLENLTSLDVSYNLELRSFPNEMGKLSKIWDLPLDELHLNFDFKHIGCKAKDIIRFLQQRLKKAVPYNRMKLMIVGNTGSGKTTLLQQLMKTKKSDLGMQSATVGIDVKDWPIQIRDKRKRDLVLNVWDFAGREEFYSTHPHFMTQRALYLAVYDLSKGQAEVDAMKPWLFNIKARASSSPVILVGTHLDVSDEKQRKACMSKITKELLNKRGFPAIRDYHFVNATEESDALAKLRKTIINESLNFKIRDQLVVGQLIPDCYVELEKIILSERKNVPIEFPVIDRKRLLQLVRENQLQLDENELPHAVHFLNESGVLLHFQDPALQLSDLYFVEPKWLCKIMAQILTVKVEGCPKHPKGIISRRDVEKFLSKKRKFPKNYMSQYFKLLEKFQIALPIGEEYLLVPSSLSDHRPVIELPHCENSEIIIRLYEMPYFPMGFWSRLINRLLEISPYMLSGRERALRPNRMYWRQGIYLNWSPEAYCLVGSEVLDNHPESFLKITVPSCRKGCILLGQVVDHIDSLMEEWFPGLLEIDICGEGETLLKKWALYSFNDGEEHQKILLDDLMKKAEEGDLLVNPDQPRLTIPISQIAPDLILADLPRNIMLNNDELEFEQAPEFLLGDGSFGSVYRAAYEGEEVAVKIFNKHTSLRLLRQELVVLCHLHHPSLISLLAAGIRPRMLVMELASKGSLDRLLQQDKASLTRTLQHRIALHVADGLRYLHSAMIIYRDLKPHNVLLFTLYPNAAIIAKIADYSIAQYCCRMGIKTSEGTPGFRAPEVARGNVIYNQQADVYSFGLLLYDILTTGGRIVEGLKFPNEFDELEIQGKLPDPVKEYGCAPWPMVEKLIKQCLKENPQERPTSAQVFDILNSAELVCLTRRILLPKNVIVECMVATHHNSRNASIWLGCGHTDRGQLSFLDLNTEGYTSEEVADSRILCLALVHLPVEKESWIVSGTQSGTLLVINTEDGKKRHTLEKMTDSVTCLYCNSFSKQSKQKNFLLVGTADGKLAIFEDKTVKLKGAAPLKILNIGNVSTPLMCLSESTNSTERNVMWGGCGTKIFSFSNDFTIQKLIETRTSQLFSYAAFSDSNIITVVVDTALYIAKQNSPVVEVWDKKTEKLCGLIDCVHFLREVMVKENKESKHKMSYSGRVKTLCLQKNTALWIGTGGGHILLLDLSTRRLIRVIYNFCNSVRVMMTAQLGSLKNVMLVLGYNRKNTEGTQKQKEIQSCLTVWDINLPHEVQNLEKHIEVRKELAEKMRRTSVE

[9] = target: Leukocyte tyrosine kinase receptor (Homo sapiens, UniProt P29376); experiment: Inhibition of recombinant human GST-tagged LTK cytoplasmic domain (450 to 864 residues) expressed in baculovirus expression system at 3 uM by Z'-LYTE assay relative to control; in short: as §2
Leukocyte tyrosine kinase receptor, sequence (P29376 whole entry, the tested form may be a part): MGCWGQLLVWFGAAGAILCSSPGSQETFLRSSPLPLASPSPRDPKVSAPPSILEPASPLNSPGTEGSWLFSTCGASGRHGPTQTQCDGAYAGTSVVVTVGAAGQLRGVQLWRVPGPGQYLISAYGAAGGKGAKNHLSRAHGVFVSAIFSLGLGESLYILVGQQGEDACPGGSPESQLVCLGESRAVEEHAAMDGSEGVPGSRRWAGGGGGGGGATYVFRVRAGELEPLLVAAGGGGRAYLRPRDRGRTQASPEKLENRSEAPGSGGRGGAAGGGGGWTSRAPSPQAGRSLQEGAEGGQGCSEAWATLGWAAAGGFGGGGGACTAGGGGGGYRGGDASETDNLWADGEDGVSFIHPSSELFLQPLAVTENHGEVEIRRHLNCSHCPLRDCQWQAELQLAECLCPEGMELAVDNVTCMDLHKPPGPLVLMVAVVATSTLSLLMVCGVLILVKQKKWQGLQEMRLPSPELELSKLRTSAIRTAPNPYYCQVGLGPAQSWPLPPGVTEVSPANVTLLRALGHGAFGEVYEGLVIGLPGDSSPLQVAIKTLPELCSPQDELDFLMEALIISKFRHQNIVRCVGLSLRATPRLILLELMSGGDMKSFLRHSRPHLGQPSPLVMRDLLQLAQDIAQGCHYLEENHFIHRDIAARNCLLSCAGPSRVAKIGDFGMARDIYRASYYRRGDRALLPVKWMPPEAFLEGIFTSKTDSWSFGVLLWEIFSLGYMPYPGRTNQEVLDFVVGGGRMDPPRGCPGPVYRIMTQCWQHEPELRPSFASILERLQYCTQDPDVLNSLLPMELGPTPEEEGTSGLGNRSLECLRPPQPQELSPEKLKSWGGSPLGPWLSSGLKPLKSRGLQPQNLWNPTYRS

CAL-51 [10] = experiment: Antitumor activity against human CAL51 cells xenografted in CB17 SCID mouse assessed as tumor growth inhibition at 30 mg/kg, po administered every seven days for 16 days and measured twice per week up to 31 days by caliper method relative to control; type: functional; settings: CAL-51, po, read-out: TGI; in short: as §1
[11] = target: Leucine-rich repeat serine/threonine-protein kinase 2 (Homo sapiens, UniProt Q5S007); experiment: Inhibition of recombinant human GST-tagged LRRK2 catalytic domain (970 to 2527 residues) expressed in baculovirus expression system using LRRKtide as substrate measured after 1 hr by Alexa fluor-647 ADP tracer-based ADAPTA assay
Leucine-rich repeat serine/threonine-protein kinase 2 (Homo sapiens, UniProt Q5S007), sequence (Q5S007 whole entry, the tested form may be a part): as the sequence (Q5S007 whole entry G2019S, the tested form may be a part) above, with S2019G counted along it

With `C[C@@H](Oc1cc(C(=O)N(C)C)ccc1Nc1nc(O[C@H]2CC[C@@](C)(O)CC2)c2c(Cl)c[nH]c2n1)C(F)(F)F` the TGI (CAL-51 [1]) was “Dose-dependent effect”, the Ratio IC50 (Homo sapiens) was less than 100 and the AUC [2] was 22.5 µM·h. For the same compound, the inhibition [3] was greater than 80%, the inhibition (Mus musculus) was “Active” and the IC50 [4] was 0.7 nM. It also gave an inhibition [5] greater than 80%, an IC50 [6] of 0.261 nM and an Activity (CAL-51 [7]) of 159%. The IC50 [8] was 0.001 nM, the inhibition [9] was greater than 80% and the inhibition in vivo at 30 mg/kg (CAL-51 [10]) was 59%. It also gave an IC50 [11] of 0.001 nM.
